Measured values reported in ChEMBL document CHEMBL1155242, “Radiolabeled 5-iodo-3'-O-(17beta-succinyl-5alpha-androstan-3-one)-2'-deoxyuridine and its 5'-monophosphate for imaging and therapy of androgen receptor-positive cancers: synthesis and biological evaluation” (J Med Chem, 2009).

What was measured:
Serum [1] = experiment: Stability in human serum assessed as half life at 10 to 20 uCi/mL by size-exclusion HPLC analysis; format: ADME, cell-free
In short: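 The compound was incubated with rabbit or human serum at ambient temperature, and aliquots were taken at 1, 5 and 24 h. Aliquots were run on size-exclusion HPLC (TSK3000; 0.1 M potassium phosphate/0.1 M Na2SO4, pH 6.8, then an acetonitrile gradient). Extracts were run on C18 reversed-phase HPLC (water/acetonitrile with 0.07% TFA). Half-lives came from a monoexponential fit.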

[2] = target: T1, Sex hormone-binding globulin (Homo sapiens, UniProt P04278); experiment: Binding affinity to human sex hormone binding globulin assessed as intact compound remaining at 10 to 20 uCi/mL after 60 mins by instant thin layer chromatography; format: ADME; conditions: read-out: Stability
T1 sequence (P04278 whole entry): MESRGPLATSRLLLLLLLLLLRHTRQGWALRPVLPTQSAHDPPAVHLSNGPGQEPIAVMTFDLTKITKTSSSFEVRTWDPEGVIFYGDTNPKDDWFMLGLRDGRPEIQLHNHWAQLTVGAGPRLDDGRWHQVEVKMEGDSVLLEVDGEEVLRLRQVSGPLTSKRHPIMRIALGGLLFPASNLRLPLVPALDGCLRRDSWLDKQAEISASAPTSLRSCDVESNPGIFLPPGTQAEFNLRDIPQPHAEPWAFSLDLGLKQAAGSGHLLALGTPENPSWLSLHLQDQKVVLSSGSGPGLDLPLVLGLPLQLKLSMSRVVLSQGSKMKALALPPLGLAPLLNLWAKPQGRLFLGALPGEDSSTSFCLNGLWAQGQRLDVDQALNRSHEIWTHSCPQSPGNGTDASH

[3] = Chemical stability in phosphate buffer saline at 0.85 uCi after 1265 mins by HPLC analysis; format: physicochemical
OVCAR-3 [4] = experiment: Cytotoxicity against human OVCAR-3 cells expressing androgen receptor assessed as cell survival at 3 uCi/mL after 48 hrs; format: functional
In short: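 NIH:OVCAR-3 cells were grown for 48 h with the 125I-labelled compound, and survival was plotted against the extracellular concentration in μCi/mL.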

[5] = Stability in human OVCAR-3 cells expressing androgen receptor assessed as half life at 0.01 to 5 uCi/mL by silica gel instant thin layer chromatography; format: ADME, cell-based
[6] = target: T2, Sex hormone-binding globulin (Oryctolagus cuniculus, UniProt P15196); experiment: Binding affinity to rabbit sex hormone binding globulin at 10 to 20 uCi/mL after 60 mins by size-exclusion HPLC analysis; format: ADME; conditions: 1 h
T2 sequence (P15196 whole entry): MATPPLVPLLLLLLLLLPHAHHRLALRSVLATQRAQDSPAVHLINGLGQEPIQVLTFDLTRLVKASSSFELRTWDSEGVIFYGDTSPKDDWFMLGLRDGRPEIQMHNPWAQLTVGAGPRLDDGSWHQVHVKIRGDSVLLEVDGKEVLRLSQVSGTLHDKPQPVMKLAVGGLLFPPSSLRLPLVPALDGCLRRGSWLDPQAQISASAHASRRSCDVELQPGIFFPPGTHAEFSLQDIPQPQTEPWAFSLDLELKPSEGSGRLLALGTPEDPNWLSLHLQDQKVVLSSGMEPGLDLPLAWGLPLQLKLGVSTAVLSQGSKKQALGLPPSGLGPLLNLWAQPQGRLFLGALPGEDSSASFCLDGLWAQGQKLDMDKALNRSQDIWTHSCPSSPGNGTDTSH
In short: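 Radioligand incubated 60 min in rabbit serum; size-exclusion HPLC as for SHBG binding (phosphate/Na2SO4 pH 6.8, then CH3CN gradient) for SHBG-bound peak, with extracts run on C18 for intact compound.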

[7] = Ratio of drug level in tumor to liver in athymic NCr mouse xenografted with human OVCAR-3 cells at 180 uCi, ip administered 9 days after tumor implantation as six fractionated doses every 4 days measured after 48 hrs by gamma counting; format: ADME, organism-based; conditions: in vivo
[8] = Biodistribution in uterus of athymic NCr mouse xenografted with human OVCAR-3 cells assessed per gram of tissue at 1.12 uCi, ip after 72 hrs by gamma counting; format: ADME, organism-based; conditions: in vivo
OVCAR-3 [9] = experiment: Cellular uptake in human OVCAR-3 cells xenografted in athymic NCr mouse assessed as [125I]UdR retention per cell at an average 39.5 uCi/dose, ip administered 9 days after tumor implantation as six fractionated doses every 4 days measured after 2 weeks of last dose by gamma counting; format: ADME, organism-based; conditions: in vivo, 336 h
In short: (§1)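 OVCAR-3-bearing and healthy athymic mice given fractionated ip doses on the six-dose every-4-days schedule; tissues, tumor and lavaged cells γ-counted at necropsy, %ID/g; DNA-bound 125I in cells measured as cpm/cell.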

LNCaP = experiment: Cellular uptake in single-cell suspension of nonproliferating human LNCAP cells expressing androgen receptor assessed as increase in cellular retention at 0.37 uCi/mL after 5 to 16 hrs by gamma counting; format: ADME, cell-based
In short: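 Low-passage LNCaP held as single-cell suspension (non-proliferating) in RPMI-1640 with radioligand at 0.03 or 0.37 μCi/mL; whole-cell and nuclear radioactivity measured over time.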

[10] = Ratio of drug level in tumor to blood in athymic NCr mouse xenografted with human OVCAR-3 cells at 180 uCi, ip administered 9 days after tumor implantation as six fractionated doses every 4 days measured after 48 hrs by gamma counting; format: ADME, organism-based; conditions: tumour
[11] = Ratio of drug level in tumor to blood in athymic NCr mouse xenografted with human OVCAR-3 cells at 180 uCi, ip administered 9 days after tumor implantation as six fractionated doses every 4 days measured after 72 hrs by gamma counting; format: ADME, organism-based; conditions: tumour
Lung = experiment: Biodistribution in lung of athymic NCr mouse xenografted with human OVCAR-3 cells assessed per gram of tissue at an average 39.5 uCi/dose, ip administered 9 days after tumor implantation as six fractionated doses every 4 days measured after 2 weeks of last dose by gamma counting; format: ADME, organism-based; conditions: in vivo, 336 h; in short: as §1
[12] = Biodistribution in small intestine of athymic NCr mouse xenografted with human OVCAR-3 cells assessed per gram of tissue at an average 39.5 uCi/dose, ip administered 9 days after tumor implantation as six fractionated doses every 4 days measured after 2 weeks of last dose by gamma counting; format: ADME, organism-based; conditions: in vivo, 336 h; in short: as §1
OVCAR-3 [13] = experiment: Cellular uptake in human OVCAR-3 cells expressing androgen receptor assessed as ratio of [125I]UdR to thymidine incorporation in DNA at 1.75 uCi/mL after 24 hrs by gamma counting; format: ADME, cell-based; conditions: ovcar-3, 24 h
In short: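 OVCAR-3 cells treated with the radioligand; fraction of DNA thymidine replaced by 125IUdR determined after 24 h.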

[14] = Stability in mouse serum assessed as intact compound remaining at 20 uCi after 40 mins by size-exclusion HPLC analysis; format: ADME, cell-free; conditions: read-out: Stability
In short: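 The compound was incubated in mouse serum, which lacks circulating SHBG. Aliquots were analysed on size-exclusion HPLC (TSK3000; phosphate/Na2SO4 buffer, pH 6.8, then an acetonitrile gradient). Extracts were analysed by C18 reversed-phase HPLC to measure intact compound remaining over time.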

[15] = target: T2, Sex hormone-binding globulin; experiment: Binding affinity to rabbit sex hormone binding globulin at 20 uCi after 60 mins by reversed phase HPLC analysis; format: ADME; conditions: 1 h
Serum [16] = experiment: Stability in mouse serum assessed as time required for formation of [125I]UdR at 10 to 20 uCi/mL after 60 mins by gamma counting; format: ADME, cell-free; conditions: 1 h

Question: Which results are given for `C[C@]12CCC(=O)C[C@@H]1CC[C@@H]1[C@@H]2CC[C@]2(C)[C@@H](OC(=O)CCC(=O)O[C@H]3C[C@H](n4cc([125I])c(=O)[nH]c4=O)O[C@@H]3CO)CC[C@@H]12`?
Answer: t1/2 (Serum [1]): 0.612 days; remaining at 1 h [2]: > 91%; Stability [3]: Stable; Survival (OVCAR-3 [4]): 50%; half-life [5]: 60 days; Activity [6]: Active; Ratio [7]: 34.4; Drug uptake [8]: 1 %ID; Drug uptake (OVCAR-3 [9]): 0.0124 cpm; fold change (FC) (LNCaP): 10; Ratio [10]: 36.5; Ratio [11]: 42.2

Question: With `C[C@]12CCC(=O)C[C@@H]1CC[C@@H]1[C@@H]2CC[C@]2(C)[C@@H](OC(=O)CCC(=O)O[C@H]3C[C@H](n4cc([125I])c(=O)[nH]c4=O)O[C@@H]3COP(=O)(O)O)CC[C@@H]12` as the compound, how does the Drug uptake (Lung) read?
Answer: 0.008 %ID

Question: What about the Drug uptake [12] of the same compound?
Answer: 0.011 %ID

Question: What about the Ratio (OVCAR-3 [13]) of the same compound?
Answer: 0.002

Question: What about the remaining at 40 min, 20 uCi [14] of the same compound?
Answer: 60%

Question: What about the Activity [15] of the same compound?
Answer: Active

Question: And the Stability (Serum [16])?
Answer: < 10 min
